Legend:
[1] = test system: HeLa; assay: Antiproliferative activity against human HeLa cells after 72 hrs by MTT assay; format: functional, cell-based
Outline: (§1)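 Cells seeded at 8000 per well in 96-well plates, exposed to compound for 72 h. MTT added at 0.5 mg/mL final and incubated 4 h. Formazan dissolved in DMSO, absorbance read at 570 nm. IC50 is the concentration giving 50% reduction in cell growth, reported as the mean of three repeated experiments.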

[2] = Antiproliferative activity against human LM7 cells after 72 hrs by MTT assay; format: functional, cell-based; conditions: LM7, 72 h; outline: as §1
[3] = Antiproliferative activity against human MDA-MB-435S cells after 72 hrs by MTT assay; format: functional, cell-based; outline: as §1
[4] = test system: SW480; assay: Antiproliferative activity against human SW480 cells after 72 hrs by MTT assay; format: functional, cell-based; conditions: SW480, 72 h; outline: as §1
[5] = test system: HEp-2; assay: Antiproliferative activity against human Hep2 cells after 72 hrs by MTT assay; format: functional, cell-based; conditions: HEp-2, 72 h; outline: as §1
[6] = test system: MCF7; assay: Antiproliferative activity against human MCF7 cells after 72 hrs by MTT assay; format: functional, cell-based; conditions: MCF7, 72 h; outline: as §1
[7] = test system: SW480; assay: Cell cycle arrest in human SW480 cells assessed as accumulation at G0/G1 phase at 0.5 uM after 48 hrs by flow cytometry; format: functional
Outline: (§2)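 Cells grown to about 70% confluence in 6-well plates, then treated with compound at three concentrations for 48 h. Cell-cycle phase distribution measured by flow cytometry (FACS).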

[8] = test system: SW480; assay: Cell cycle arrest in human SW480 cells assessed as accumulation at G0/G1 phase at 0.7 uM after 48 hrs by flow cytometry; format: functional; outline: as §2
[9] = test system: SW480; assay: Cell cycle arrest in human SW480 cells assessed as accumulation at G0/G1 phase at 1 uM after 48 hrs by flow cytometry; format: functional; outline: as §2
[10] = test system: SW480; assay: Cell cycle arrest in human SW480 cells assessed as accumulation at S phase at 0.5 uM after 48 hrs by flow cytometry; format: functional; outline: as §2
[11] = test system: SW480; assay: Cell cycle arrest in human SW480 cells assessed as accumulation at S phase at 0.7 uM after 48 hrs by flow cytometry; format: functional; outline: as §2
[12] = test system: SW480; assay: Cell cycle arrest in human SW480 cells assessed as accumulation at S phase at 1 uM after 48 hrs by flow cytometry; format: functional; outline: as §2
[13] = test system: SW480; assay: Cell cycle arrest in human SW480 cells assessed as accumulation at G2/M phase at 0.5 uM after 48 hrs by flow cytometry; format: functional; outline: as §2
[14] = test system: SW480; assay: Cell cycle arrest in human SW480 cells assessed as accumulation at G2/M phase at 0.7 uM after 48 hrs by flow cytometry; format: functional; outline: as §2
[15] = test system: SW480; assay: Cell cycle arrest in human SW480 cells assessed as accumulation at G2/M phase at 1 uM after 48 hrs by flow cytometry; format: functional; outline: as §2
[16] = Cell cycle arrest in human MDA-MB-435S cells assessed as accumulation at G0/G1 phase at 0.12 uM after 48 hrs by flow cytometry; format: functional, cell-based; outline: as §2
[17] = Cell cycle arrest in human MDA-MB-435S cells assessed as accumulation at G0/G1 phase at 0.13 uM after 48 hrs by flow cytometry; format: functional, cell-based; outline: as §2
[18] = Cell cycle arrest in human MDA-MB-435S cells assessed as accumulation at G0/G1 phase at 0.14 uM after 48 hrs by flow cytometry; format: functional, cell-based; outline: as §2
[19] = Cell cycle arrest in human MDA-MB-435S cells assessed as accumulation at S phase at 0.12 uM after 48 hrs by flow cytometry; format: functional, cell-based; outline: as §2
[20] = Cell cycle arrest in human MDA-MB-435S cells assessed as accumulation at S phase at 0.13 uM after 48 hrs by flow cytometry; format: functional, cell-based; outline: as §2
[21] = Cell cycle arrest in human MDA-MB-435S cells assessed as accumulation at S phase at 0.14 uM after 48 hrs by flow cytometry; format: functional, cell-based; outline: as §2
[22] = Cell cycle arrest in human MDA-MB-435S cells assessed as accumulation at G2/M phase at 0.12 uM after 48 hrs by flow cytometry; format: functional, cell-based; outline: as §2
[23] = Cell cycle arrest in human MDA-MB-435S cells assessed as accumulation at G2/M phase at 0.13 uM after 48 hrs by flow cytometry; format: functional, cell-based; outline: as §2
[24] = Cell cycle arrest in human MDA-MB-435S cells assessed as accumulation at G2/M phase at 0.14 uM after 48 hrs by flow cytometry; format: functional, cell-based; outline: as §2

## O=c1c(Cl)c(CSC(=S)N2CCCCC2)oc2ccccc12
[1]
  IC50: 9800 nM
[2]
  IC50: 3300 nM
[3]
  IC50: 770 nM
[4]
  IC50: 690 nM
[5]
  IC50: 940 nM
[6]
  IC50: 1000 nM
[7]
  Activity: 39.39%
[8]
  Activity: 36.84%
[9]
  Activity: 26.51%
[10]
  Activity: 37.84%
[11]
  Activity: 35.2%
[12]
  Activity: 34.22%
[13]
  Activity: 27.77%
[14]
  Activity: 27.96%
[15]
  Activity: 39.27%

## O=c1c(CSC(=S)N2CCCCC2)coc2ccc(Cl)cc12
[1]
  IC50: 440 nM
[2]
  IC50: 850 nM
[3]
  IC50: 240 nM
[4]
  IC50: 790 nM
[5]
  IC50: 280 nM
[6]
  IC50: 380 nM
[16]
  Activity: 60.8%
[17]
  Activity: 58.7%
[18]
  Activity: 41.6%
[19]
  Activity: 25.3%
[20]
  Activity: 20.7%
[21]
  Activity: 33.6%
[22]
  Activity: 13.9%
[23]
  Activity: 20.6%
[24]
  Activity: 24.9%

Source: ChEMBL document CHEMBL1153612, “Synthesis and antitumor activity of novel dithiocarbamate substituted chromones” (Eur J Med Chem, 2009)
